Bioassay records: PubChem, several laboratories
GalR3 antag: human GalR3 antagonism | HEK293 GalR3-CNG cAMP membrane potential fluorescence; galR3 body fused to GalR1 C-terminus | O60755 | inhibition, % at 3 µM | 0.44% of 360,000 active;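 active means inhibition above the screen-wide average plus 3 SD, cut at about 13% in these data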;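 further: forskolin and galanin both at EC90 stimulate the cells; cAMP rise reported by CNG channel membrane potential dye signal; 0% = forskolin plus galanin with DMSO and 100% = forskolin alone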
Efflux pump mplx: inhibitors of Candida antifungal efflux pumps expressed in yeast | inhibition, % at 10 µM | 0.44% of 330,000 active | S. cerevisiae Candida pump triplex, Nile Red efflux | AID 485275;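 active means plate passing quality check with inhibition over a set limit, or well fluorescence over plate mean plus 4 SD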;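 further: Nile Red retained in pooled yeast measured as flow cytometry median fluorescence; 0% = buffer negative control and 100% = Enniatin B positive control; higher means more Nile Red kept so more efflux inhibition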
MC4R ag barr: activates human MC4R beta-arrestin recruitment; U2OS MC4R beta-arrestin complementation, luminescence; percent of melanotan II response, DMSO zero; 0.98% of 360,000 active; activation, % at 8.9 µM; P32245;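 active means activation above a per-plate cutoff, the mean activation of sample wells on that plate plus 3 SD, cut at about 8% in these data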
Target sequence (P32245 whole entry, looked up): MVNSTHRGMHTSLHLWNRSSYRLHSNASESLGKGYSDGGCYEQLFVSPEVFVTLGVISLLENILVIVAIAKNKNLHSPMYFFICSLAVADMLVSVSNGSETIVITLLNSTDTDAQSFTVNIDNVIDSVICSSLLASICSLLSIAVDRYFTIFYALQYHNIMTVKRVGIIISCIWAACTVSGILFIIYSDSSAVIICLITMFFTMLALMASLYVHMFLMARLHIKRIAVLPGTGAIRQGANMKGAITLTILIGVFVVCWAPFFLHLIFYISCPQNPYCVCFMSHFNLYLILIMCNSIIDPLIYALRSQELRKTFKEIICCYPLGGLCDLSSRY
TAG inh: triacylglycerol accumulation inhibition. H9c2 cells, Nile Red lipid (TAG) fluorescence; cells loaded with 200 µM oleic acid. inhibition, % at 12.5 µM. 0.66% of 230,000 active;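 active means pattern-corrected inhibition of lipid staining of at least 50% with the nuclear-stain viability signal not falling by more than 50%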;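 further: 0% = DMSO wells and 100% = triacsin C control wells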
MC4R antag cAMP: antagonists of human melanocortin 4 receptor (MC4R); MC4R-expressing cells, MTII-stimulated cAMP, LANCE TR-FRET; inhibition, % at 6.5 µM; 0.48% of 360,000 active;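 active means inhibition above its plate's cutoff, the mean of tested wells on that plate plus 3 SD, cut at about 29% in these data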;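 further: 0% = Melanotan II alone and 100% = Melanotan II plus saturating MCL0020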
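Assay system: human MC4R-expressing U2OS cells; reagent: Melanotan II stimulation of cells; dosing: 6.5 µM single dose; timing: compound 30 min, challenge 1 h, detection 1 h; signal: TR-FRET cAMP assay; replicates: one well per compound, no replicates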
Calb FLC: C. albicans growth modulation with fluconazole; C. albicans CaCi-2 + fluconazole, Alamar Blue growth, 48 h; growth inhibition, % (concentration not given with the values); 0.57% of 300,000 active; AID 1979;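 active means growth inhibition above about 58% in most replicates, limit read from the data, passing the limit was not always enough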;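 further: all wells also contain fluconazole at 8 µg/ml as a sub-toxic cotreatment; 0% = median of DMSO wells and 100% = median of geldanamycin control wells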
Active calls of the source: *; ? = inconclusive; nt = no result shown; ! = a repeat was not active. The list is not random: actives were taken first. Their share in the collection is about 2.9%.

SMILES	GalR3 antag	Efflux pump mplx	MC4R ag barr	TAG inh	MC4R antag cAMP	Calb FLC
Cc1cc(C(C)(C)C)cc(C)c1S(=O)(=O)N1CC(=O)Nc2ccccc21	7.7	0.2	8.7*	-4.0	7.3	-8.7
CCCC(O)(CCC)C(=O)NNc1ccc(C)cc1	-6.9	-0.2	-2.3	-3.6	-1.6	110.6*
COC(=O)C1=C(C)N(Cc2cccc(C(F)(F)F)c2)C(=NCC2CC2)NC1c1cccc(F)c1 (configuration not stated)	-1.3	nt	nt	nt	nt	nt
O=C(COC(=O)Cc1cccc(C(F)(F)F)c1)NC(=O)NC1CCCC1	-4.2	-0.3	8.3*	-20.5	4.0	nt
NC(=O)c1ccsc1NC(=O)c1ccc(S(=O)(=O)N2CCCc3ccccc32)cc1	3.4	-0.2	8.5*	-31.3	6.5	1.3
COc1ccccc1NC(=O)Cn1cnc2c(cnn2-c2ccccc2)c1=O	-5.4	0.0	-0.9	12.3	1.5	91.4*
CC(=O)Nc1ccc(NC(=O)CCCN2C(=O)c3ccccc3C2=O)cc1	-2.7	0.0	4.7	10.2	-4.6	107.7*
O=C(Oc1c(Cl)cc(Cl)c2cccnc12)c1cccc([N+](=O)[O-])c1	nt	-8.5	5.9	2.2	6.4	103.6*
N#Cc1c(NC(=O)c2ccccc2)sc2c1CCCCC2	-0.1	-0.1	8.3*	nt	-0.9	-2.3
COCCCNC(=O)C[C@H]1C[C@H](C(=O)N2CCCCC2)[C@@]2(CCc3ccccc3)c3[nH]c4ccc(Cl)cc4c3CCN2C1=O	-5.0	0.0	0.9	26.9	11.7	nt
O=C(Nc1nnc(-c2cccs2)o1)c1cccc(F)c1	2.7	0.1	-3.3	2.5	-0.7	87.5*
COc1ccccc1N1CCN(Cc2ccc(O)c3ncccc23)CC1	-6.0	0.2	-1.4	nt	-2.6	-6.3
COC(=O)[C@]12CCCCC=C1N(Cc1ccccc1)C(=O)[C@H](CC(=O)NCc1cccc(C(F)(F)F)c1)C2	-4.9	nt	nt	nt	nt	nt
COC(=O)Cn1nnnc1-c1nc2cc(C)c(C)cc2[nH]c1=O	-5.3	nt	nt	nt	nt	nt
CC(=O)Nc1cc(-c2cccc(C(=O)NCCN(C)C)c2)cn2c(-c3ccc(F)c(Cl)c3)cnc12	-4.1	nt	7.5	4.2	-4.3	nt
CCOc1ccc(C(C)=O)cc1CSC(=N)N	6.1	0.1	0.0	-8.4	5.2	?
COc1cc(C(=O)NC(=S)N(CCc2ccccc2)CCc2ccccc2)cc(OC)c1OC	-3.5	0.2	0.1	6.7	26.9	92.8*
CC(C)[C@@H]1CC[C@@H](C)C[C@H]1OC(=O)C[n+]1cc(-c2ccc(Cl)cc2)n2c1CCCCC2	-5.5	0.0	58.7*	80.1*	3.7	94.8*
OC(CNCCc1ccc(Cl)cc1)COCc1ccco1 (configuration not stated)	-3.1	0.0	1.8	9.5	17.5	-3.9
CS(=O)(=O)c1ccc(OCCCN2CCC(C(O)(c3ccccc3)c3ccccc3)CC2)cc1	-5.0	nt	nt	nt	nt	nt
Cc1c(Cc2ccccc2)c(=O)oc2cc(O)ccc12	-3.6	0.0	0.0	-29.9	-3.2	1.3
CC(C)(C)c1cc(CCC(=O)N2CCNCC2)c(C(C)(C)C)cc1O	-8.0	-0.2	1.5	55.2*	10.0	8.0
C=CCN(CC=C)Cc1c(O)ccc2c(=O)c(-c3ccccc3)coc12	-3.5	-0.1	-0.6	nt	-4.8	94.0*
CN1CCN(CCCN2c3ccccc3Sc3ccc(Cl)cc32)CC1	-5.4	0.1	0.8	16.5	-4.2	nt
Cc1cccc(NCc2ccc(O)c3ncccc23)c1C	-4.9	0.0	1.0	nt	21.3	104.2*
SMILES	GalR3 antag	Efflux pump mplx	MC4R ag barr	TAG inh	MC4R antag cAMP	Calb FLC
Cc1nnc(SCC(=O)NNC(=O)c2ccc(Cl)cc2)s1	-8.5	-0.2	-1.2	nt	0.5	2.0
Cc1c(Cl)cccc1NC(=O)COC(=O)CCc1nc2ccccc2n1-c1ccccc1	-4.5	-0.5	8.3*	nt	14.0	4.0
Cc1cc2c(c(=O)o1)[C@@]1(C(=O)N(C)c3ccccc31)C1=C(CCCC1=O)O2	-5.0	nt	nt	nt	nt	nt
CCNC(=S)NNC(=O)c1nn(C)c(C)c1Cl	-0.2	-0.1	-1.8	-8.2	3.2	119.2*
COc1cccc(CN(C(=O)c2cc3ccccc3oc2=O)C2CC2)c1	-5.5	0.0	-2.1	1.5	-1.7	89.9*
Cc1ccc(OCC(=O)Nc2ccc(S(=O)(=O)N3CCCCC3)cc2)c([N+](=O)[O-])n1	-5.7	0.0	-0.2	9.9	-5.5	-5.8
Cc1cn(-c2cc(C(=O)Nc3ccc(C)c(NC(=O)C(=O)c4c[nH]c5ccccc45)c3)cc(C(F)(F)F)c2)cn1	-1.8	0.0	0.3	123.5*!	0.3	3.3
